Assay results published in ChEMBL document CHEMBL5154792, “A New Amino Acid for Improving Permeability and Solubility in Macrocyclic Peptides through Side Chain-to-Backbone Hydrogen Bonding” (J Med Chem, 2022).
Values after ≈ are worked out from the molar mass of the structure shown.

Assays:
[1] = Apparent permeability of the compound after 15 hrs by UPLC-MS based PAMPA; assay type: ADME; conditions: for Papp: pampa, 15 h; for Papp at 15 h: PAMPA
How it was run: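 Donor: 2 µM peptide in PBS pH 7.4 with 5% DMSO final. Acceptor: 5% DMSO in PBS. Membrane of 1% (w/v) soybean lecithin in n-dodecane. Incubated ~15 h at room temperature (exact time recorded) in a humidified sealed chamber. Donor and acceptor wells quantified by UPLC-MS in quadruplicate. Papp derived from %T (acceptor vs theoretical equilibrium) using membrane area 240 mm2.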

[2] = Thermodynamic solubility of the compound at pH 7.4 after 24 hrs by UPLC-MS analysis; assay type: physicochemical; conditions: buffer, read-out: Therm_solubility
How it was run: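 10 mM DMSO stocks were dried down, redissolved in PBS pH 7.4 (maximum 2 mM), sonicated 1 h, then gently agitated ~24 h at 37 °C. Filtered through 0.7 µm glass fiber, diluted up to 40-fold in MeCN and quantified by UPLC-MS against standard curves (50 µM to 0.1 µM in DMSO).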

SMILES | Papp [1] | solubility thermodynamic at 24 h [2] | Papp at 15 h [1]
CC(C)C[C@@H]1NC(=O)[C@@H](CC(C)C)NC(=O)[C@@H](CC(C)C)NC(=O)[C@@H](CC(C)C)NC(=O)[C@@H](CC(C)C)NC(=O)[C@H]2CCCN2C1=O | 5.3 10^-6 cm/s | 240 µM (≈ 159 µg/mL) | –
CC(C)C[C@@H]1NC(=O)[C@@H](CC(C)C)NC(=O)[C@H](CC(C)C)NC(=O)[C@@H](CCC(=O)N(C)C)NC(=O)[C@H]2CCCN2C(=O)[C@H](CC(C)C)NC1=O | – | 1660 µM (≈ 1170 µg/mL) | 0.7 ×10⁻⁶ cm/s
CC(C)C[C@@H]1NC(=O)[C@@H](CC(C)C)NC(=O)[C@@H](CC(C)C)NC(=O)[C@@H](CCC(=O)N2CCCC2)NC(=O)[C@H]2CCCN2C(=O)[C@H](CC(C)C)NC1=O | 1.7 10^-6 cm/s | 640 µM (≈ 468 µg/mL) | –
CC(C)C[C@@H]1NC(=O)[C@@H](CC(C)C)NC(=O)[C@H](CC(C)C)NC(=O)[C@@H](CC(C)C)NC(=O)[C@H]2CCCN2C(=O)[C@H](CCC(=O)N2CCCC2)NC1=O | – | 600 µM (≈ 439 µg/mL) | 0.18 ×10⁻⁶ cm/s
CC(C)C[C@@H]1NC(=O)[C@H](CCC(=O)N2CCCC2)NC(=O)[C@@H](CC(C)C)NC(=O)[C@@H](CC(C)C)NC(=O)[C@@H](CC(C)C)NC(=O)[C@H]2CCCN2C1=O | – | 510 µM (≈ 373 µg/mL) | 0.32 ×10⁻⁶ cm/s
CC(C)C[C@@H]1NC(=O)[C@@H](CC(C)C)NC(=O)[C@H](CC(C)C)NC(=O)[C@@H](CC(C)C)NC(=O)[C@H]2CCCN2C(=O)[C@H](CC(C)C)NC1=O | 8 10^-6 cm/s | 63 µM (≈ 41.8 µg/mL) | –
CC(C)C[C@@H]1NC(=O)[C@@H](CC(C)C)NC(=O)[C@H]2CCCN2C(=O)[C@H](CC(C)C)NC(=O)[C@H](CCC(=O)N2CCCC2)NC(=O)[C@@H](CC(C)C)NC1=O | – | 550 µM (≈ 403 µg/mL) | 0.28 ×10⁻⁶ cm/s
CC(C)C[C@@H]1NC(=O)[C@@H](CC(C)C)NC(=O)[C@@H](CCC(=O)N2CCCC2)NC(=O)[C@@H](CC(C)C)NC(=O)[C@@H](CC(C)C)NC(=O)[C@H]2CCCN2C1=O | – | 460 µM (≈ 337 µg/mL) | 1.3 ×10⁻⁶ cm/s
CC(C)C[C@@H]1NC(=O)[C@@H](CC(C)C)NC(=O)[C@H](CCC(=O)N2CCCC2)NC(=O)[C@@H](CC(C)C)NC(=O)[C@H]2CCCN2C(=O)[C@H](CC(C)C)NC1=O | – | 140 µM (≈ 102 µg/mL) | 0.23 ×10⁻⁶ cm/s
CC(C)C[C@@H]1NC(=O)[C@@H](CC(C)C)NC(=O)[C@@H](CCC(=O)N2CCCC2)NC(=O)[C@@H](CC(C)C)NC(=O)[C@H]2CCCN2C(=O)[C@H](CC(C)C)NC1=O | – | 550 µM (≈ 403 µg/mL) | 0.66 ×10⁻⁶ cm/s
CC(C)C[C@@H]1NC(=O)[C@@H](CC(C)C)NC(=O)[C@@H](CC(C)C)NC(=O)[C@@H](CC(C)C)NC(=O)[C@H]2CCCN2C(=O)[C@H](CCC(=O)N2CCCC2)NC1=O | – | 720 µM (≈ 527 µg/mL) | 0.66 ×10⁻⁶ cm/s
CC(C)C[C@@H]1NC(=O)[C@@H](CCC(=O)N2CCCC2)NC(=O)[C@@H](CC(C)C)NC(=O)[C@@H](CC(C)C)NC(=O)[C@@H](CC(C)C)NC(=O)[C@H]2CCCN2C1=O | – | 550 µM (≈ 403 µg/mL) | 0.13 ×10⁻⁶ cm/s
CC(C)C[C@@H]1NC(=O)[C@@H](CC(C)C)NC(=O)[C@H](CC(C)C)NC(=O)[C@@H](CC(=O)N(C)C)NC(=O)[C@H]2CCCN2C(=O)[C@H](CC(C)C)NC1=O | – | 1120 µM (≈ 775 µg/mL) | 0.28 ×10⁻⁶ cm/s
CC(C)C[C@@H]1NC(=O)[C@@H](CCC(=O)N2CCCC2)NC(=O)[C@H](CC(C)C)NC(=O)[C@@H](CC(C)C)NC(=O)[C@H]2CCCN2C(=O)[C@H](CC(C)C)NC1=O | – | 580 µM (≈ 425 µg/mL) | 0.14 ×10⁻⁶ cm/s
CC(C)C[C@@H]1NC(=O)[C@@H](CC(C)C)NC(=O)[C@H](CC(C)C)NC(=O)[C@@H](CC(=O)N2CCCC2)NC(=O)[C@H]2CCCN2C(=O)[C@H](CC(C)C)NC1=O | – | 670 µM (≈ 481 µg/mL) | 0.56 ×10⁻⁶ cm/s
COC(=O)CC[C@H]1NC(=O)[C@H]2CCCN2C(=O)[C@H](CC(C)C)NC(=O)[C@H](CC(C)C)NC(=O)[C@@H](CC(C)C)NC(=O)[C@H](CC(C)C)NC1=O | – | 710 µM (≈ 492 µg/mL) | 2 ×10⁻⁶ cm/s
CC(C)C[C@@H]1NC(=O)[C@@H](CC(C)C)NC(=O)[C@@H](CC(C)C)NC(=O)[C@@H](CC(C)C)NC(=O)[C@H]2CCCN2C(=O)[C@H](CC(C)C)NC1=O | 8.1 10^-6 cm/s | 16 µM (≈ 10.6 µg/mL) | –
CC(C)C[C@@H]1NC(=O)[C@@H](CC(C)C)NC(=O)[C@@H](CC(C)C)NC(=O)[C@@H](CC(C)C)NC(=O)[C@@H](CCC(=O)N2CCCC2)NC(=O)[C@H]2CCCN2C1=O | 0.56 10^-6 cm/s | 610 µM (≈ 447 µg/mL) | –
CC(C)C[C@@H]1NC(=O)[C@@H](CC(C)C)NC(=O)[C@@H](CC(C)C)NC(=O)[C@@H](CCC(=O)N2CCCC2)NC(=O)[C@@H](CC(C)C)NC(=O)[C@H]2CCCN2C1=O | – | 450 µM (≈ 329 µg/mL) | 1.1 ×10⁻⁶ cm/s
CC(C)C[C@@H]1NC(=O)[C@@H](CCC(=O)N2CCCC2)NC(=O)[C@@H](CC(C)C)NC(=O)[C@@H](CC(C)C)NC(=O)[C@H]2CCCN2C(=O)[C@H](CC(C)C)NC1=O | – | 580 µM (≈ 425 µg/mL) | 0.3 ×10⁻⁶ cm/s
CC(C)C[C@@H]1NC(=O)[C@@H](CC(C)C)NC(=O)[C@H](CC(C)C)NC(=O)[C@@H](CCC(=O)N2CCCC2)NC(=O)[C@H]2CCCN2C(=O)[C@H](CC(C)C)NC1=O | 1.5 10^-6 cm/s | 730 µM (≈ 534 µg/mL) | –
CC(C)C[C@H]1NC(=O)[C@H]2CCCN2C(=O)[C@H](CCC(=O)N2CCCC2)NC(=O)[C@@H](CC(C)C)NC(=O)[C@@H](CC(C)C)NC(=O)[C@@H](CC(C)C)NC1=O | – | 560 µM (≈ 410 µg/mL) | 1.5 ×10⁻⁶ cm/s
